Results as given in ChEMBL document CHEMBL4840303, “Design, synthesis, biological evaluation and pharmacophore model analysis of novel tetrahydropyrrolo[3,4-c]pyrazol derivatives as potential TRKs inhibitors” (Eur J Med Chem, 2021).

Legend:
KM12 [1] = test: Induction of apoptosis in human KM12 cells assessed as viable cells at 500 nM measured after 48 hrs by AnnexinV-FITC/PI staining based flowcytometry assay relative to control; assay type: functional; details: read-out: Activity
How it was run: (§1)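 10^5 cells in Annexin V binding buffer stained with FITC-Annexin V and PI for 10 min at room temperature in the dark, diluted with PBS and analysed by flow cytometry (FITC 494/518 nm, PI 535/617 nm).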

[2] = Tmax in Sprague dawley rat at 3 mg/kg, po; assay type: ADME, organism-based; details: in vivo
How it was run: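 Male/female status not given; SD rats (n = 3 per group) dosed orally at 3 mg/kg as a single dose. Blood taken into heparin tubes at set time points and centrifuged at 4 °C. Plasma levels quantified by LC-MS/MS; noncompartmental parameters fitted.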

KM12 [3] = test: Cell cycle arrest in human KM12 cells assessed as accumulation of cells at less G1 phase at 500 nM measured after 48 hrs by AnnexinV-FITC/PI staining based flowcytometry method relative to control; assay type: functional
[4] = target: High affinity nerve growth factor receptor (Homo sapiens, UniProt P04629); test: Inhibition of recombinant His-tagged human TRKA expressed in baculovirus expression system at 1 uM measured by select screen assay relative to control
How it was run: (§2)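 Single-concentration profiling at 1.0 µM in a 28-kinase SelectScreen panel; percent inhibition reported.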

KM12 [5] = test: Induction of apoptosis in human KM12 cells assessed as late apoptotic cells at 125 nM measured after 48 hrs by AnnexinV-FITC/PI staining based flowcytometry assay relative to control; assay type: functional
How it was run: (§3)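 They were detached with trypsin, washed twice in PBS, and 10^5 cells were suspended in Annexin V binding buffer. Cells were stained with FITC-Annexin V and PI for 10 min at room temperature in the dark, diluted with PBS and analysed by flow cytometry.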

KM12 [6] = test: Cell cycle arrest in human KM12 cells assessed as accumulation of cells at G1 phase at 500 nM measured after 48 hrs by AnnexinV-FITC/PI staining based flowcytometry method relative to control; assay type: functional
KM12 [7] = test: Induction of apoptosis in human KM12 cells assessed as late apoptotic cells at 62.5 nM measured after 48 hrs by AnnexinV-FITC/PI staining based flowcytometry assay relative to control; assay type: functional; how it was run: as §3
KM12 [8] = test: Induction of apoptosis in human KM12 cells assessed as early apoptotic cells at 1000 nM measured after 48 hrs by AnnexinV-FITC/PI staining based flowcytometry assay relative to control; assay type: functional; how it was run: as §3
KM12 [9] = test: Induction of apoptosis in human KM12 cells assessed as necrotic cells at 250 nM measured after 48 hrs by AnnexinV-FITC/PI staining based flowcytometry assay relative to control; assay type: functional; how it was run: as §1
[10] = target: Protein kinase C alpha type (Homo sapiens) (UniProt P17252); test: Inhibition of recombinant GST-tagged human full length PRKCA expressed in insect expression system at 1 uM measured by select screen assay relative to control; how it was run: as §2
[11] = target: Tyrosine-protein kinase BTK (Homo sapiens) (UniProt Q06187); test: Inhibition of recombinant His-tagged full length human BTK expressed in baculovirus expression system at 1 uM measured by select screen assay relative to control; how it was run: as §2
KM12 [12] = test: Cell cycle arrest in human KM12 cells assessed as accumulation of cells at greater G1 phase at 500 nM measured after 48 hrs by AnnexinV-FITC/PI staining based flowcytometry method relative to control; assay type: functional
[13] = Stability in human liver microsomes assessed as compound remaining at 100 uM measured after 60 mins by LC-MS/MS analysis; assay type: ADME, Microsome; details: 1 h
How it was run: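 Human liver microsomes diluted to 0.59 mg/mL working solution in 100 mM potassium phosphate, prewarmed 10 min at 37 °C; compound added from a 100 µM working solution. NADPH (in 10 mM MgCl2) added to one plate, buffer instead in no-cofactor control. Incubated at 37 °C, quenched at 5, 15, 30, 45, 60 min, centrifuged, analysed by LC-MS/MS.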

[14] = Clearance in Sprague dawley rat at 1 mg/kg, iv; assay type: ADME, organism-based; details: in vivo
How it was run: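 Blood was collected into heparin tubes at specified time points and centrifuged at once (4 °C, 4000 rpm, 20 min). Plasma levels were quantified by LC-MS/MS. Parameters came from noncompartmental analysis.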

[15] = target: Tyrosine-protein kinase JAK2 (Homo sapiens) (UniProt O60674); test: Inhibition of recombinant GST-tagged human JAK2 expressed in baculovirus expression system at 1 uM measured by select screen assay relative to control; how it was run: as §2
[16] = Stability in human plasma assessed as compound remaining incubated for 30 mins by LC-MS/MS analysis; assay type: ADME, cell-free; details: read-out: Stability
How it was run: (§4)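 Pooled frozen human plasma thawed at 37 °C, centrifuged to remove clots, pH adjusted to 7.4 if required. Spiked to 2 µM final (from 100 µM dosing solution), in duplicate, incubated at 37 °C in a water bath. Sampled at 0, 10, 30, 60 and 120 min, quenched with acetonitrile stop solution containing internal standards, centrifuged, and supernatant analysed by LC-MS/MS for percent remaining.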

[17] = target: BDNF/NT-3 growth factors receptor (Homo sapiens, UniProt Q16620); test: Inhibition of recombinant His-tagged human TRKB expressed in baculovirus expression system at 1 uM measured by select screen assay relative to control; how it was run: as §2
KM12 [18] = test: Cell cycle arrest in human KM12 cells assessed as accumulation of cells at G2 phase at 125 nM measured after 48 hrs by AnnexinV-FITC/PI staining based flowcytometry method relative to control; assay type: functional
CYP1A2 = CYP1A2 (Homo sapiens, UniProt P05177); test: Inhibition of CYP1A2 in human liver microsomes at 10 uM preincubated for 10 mins followed by addition of NADPH and measured after 15 mins by LC-MS/MS analysis; assay type: ADME; details: time 25 min
How it was run: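 Pooled human liver microsomes (0.253 mg/mL) with test compound at 10 µM and probe substrates: phenacetin (CYP1A2), diclofenac (CYP2C9), S-mephenytoin (CYP2C19), dextromethorphan (CYP2D6), midazolam (CYP3A4). 10 min preincubation at 37 °C, NADPH-regenerating system added, 15 min at 37 °C. Stopped with cold acetonitrile containing tolbutamide/labetalol internal standards, centrifuged, supernatant read by LC-MS/MS; % inhibition.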

KM12 [19] = test: Cell cycle arrest in human KM12 cells assessed as accumulation of cells at G1 phase at 62.5 nM measured after 48 hrs by AnnexinV-FITC/PI staining based flowcytometry method relative to control; assay type: functional
KM12 [20] = test: Induction of apoptosis in human KM12 cells assessed as late apoptotic cells at 250 nM measured after 48 hrs by AnnexinV-FITC/PI staining based flowcytometry assay relative to control; assay type: functional; how it was run: as §3
[21] = target: Serine/threonine-protein kinase TBK1 (Homo sapiens) (UniProt Q9UHD2); test: Inhibition of recombinant GST-tagged full length human TBK1 expressed in baculovirus expression system at 1 uM measured by select screen assay relative to control; how it was run: as §2
KM12 [22] = test: Induction of apoptosis in human KM12 cells assessed as necrotic cells at 125 nM measured after 48 hrs by AnnexinV-FITC/PI staining based flowcytometry assay relative to control; assay type: functional; how it was run: as §3
[23] = Stability in human plasma assessed as compound remaining incubated for 60 mins by LC-MS/MS analysis; assay type: ADME, cell-free; details: read-out: Stability; how it was run: as §4
[24] = target: Receptor-type tyrosine-protein kinase FLT3 (Homo sapiens) (UniProt P36888); test: Inhibition of recombinant His-tagged human FLT3 expressed in baculovirus expression system at 1 uM measured by select screen assay relative to control; how it was run: as §2
Receptor-type tyrosine-protein kinase FLT3 (Homo sapiens), sequence (P36888 whole entry): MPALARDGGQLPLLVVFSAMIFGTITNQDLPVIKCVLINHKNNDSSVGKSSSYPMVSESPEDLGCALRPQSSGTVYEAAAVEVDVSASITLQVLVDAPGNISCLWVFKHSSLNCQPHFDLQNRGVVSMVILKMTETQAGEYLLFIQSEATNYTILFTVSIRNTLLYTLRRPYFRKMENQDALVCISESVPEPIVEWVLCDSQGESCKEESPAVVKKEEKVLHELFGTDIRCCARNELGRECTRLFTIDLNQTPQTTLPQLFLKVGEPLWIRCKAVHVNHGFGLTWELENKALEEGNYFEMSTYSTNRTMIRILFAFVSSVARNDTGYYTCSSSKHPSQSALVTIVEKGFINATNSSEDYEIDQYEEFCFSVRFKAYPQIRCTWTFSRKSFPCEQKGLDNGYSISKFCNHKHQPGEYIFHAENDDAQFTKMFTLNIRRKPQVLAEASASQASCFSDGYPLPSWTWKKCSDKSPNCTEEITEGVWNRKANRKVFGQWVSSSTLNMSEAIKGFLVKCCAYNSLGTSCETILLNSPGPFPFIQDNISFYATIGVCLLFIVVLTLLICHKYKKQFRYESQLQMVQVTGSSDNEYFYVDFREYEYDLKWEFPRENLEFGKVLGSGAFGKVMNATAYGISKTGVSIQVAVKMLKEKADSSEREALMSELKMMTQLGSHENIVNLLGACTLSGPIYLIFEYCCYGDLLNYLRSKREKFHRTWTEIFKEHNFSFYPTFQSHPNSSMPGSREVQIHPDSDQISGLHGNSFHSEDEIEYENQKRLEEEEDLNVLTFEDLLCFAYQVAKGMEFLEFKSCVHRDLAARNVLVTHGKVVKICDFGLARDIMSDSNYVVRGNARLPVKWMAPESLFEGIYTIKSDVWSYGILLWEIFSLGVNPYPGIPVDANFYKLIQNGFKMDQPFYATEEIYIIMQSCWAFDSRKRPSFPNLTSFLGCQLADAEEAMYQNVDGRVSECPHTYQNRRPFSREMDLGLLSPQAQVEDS

CYP1A2, sequence (P05177 whole entry): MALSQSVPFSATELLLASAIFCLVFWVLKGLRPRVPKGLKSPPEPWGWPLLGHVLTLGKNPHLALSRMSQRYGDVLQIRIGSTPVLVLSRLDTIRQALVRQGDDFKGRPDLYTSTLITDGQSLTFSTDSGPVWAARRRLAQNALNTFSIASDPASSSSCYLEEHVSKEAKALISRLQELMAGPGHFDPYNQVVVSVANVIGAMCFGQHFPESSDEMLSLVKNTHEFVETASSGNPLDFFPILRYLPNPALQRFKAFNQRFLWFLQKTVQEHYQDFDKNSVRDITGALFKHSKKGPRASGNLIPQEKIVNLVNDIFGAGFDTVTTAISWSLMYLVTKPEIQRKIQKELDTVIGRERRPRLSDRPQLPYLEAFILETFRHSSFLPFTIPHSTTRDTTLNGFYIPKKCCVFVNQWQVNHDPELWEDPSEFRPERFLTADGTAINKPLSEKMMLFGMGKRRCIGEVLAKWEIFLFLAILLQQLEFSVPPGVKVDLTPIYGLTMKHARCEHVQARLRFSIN
High affinity nerve growth factor receptor, sequence (P04629 33-796 limits assumed): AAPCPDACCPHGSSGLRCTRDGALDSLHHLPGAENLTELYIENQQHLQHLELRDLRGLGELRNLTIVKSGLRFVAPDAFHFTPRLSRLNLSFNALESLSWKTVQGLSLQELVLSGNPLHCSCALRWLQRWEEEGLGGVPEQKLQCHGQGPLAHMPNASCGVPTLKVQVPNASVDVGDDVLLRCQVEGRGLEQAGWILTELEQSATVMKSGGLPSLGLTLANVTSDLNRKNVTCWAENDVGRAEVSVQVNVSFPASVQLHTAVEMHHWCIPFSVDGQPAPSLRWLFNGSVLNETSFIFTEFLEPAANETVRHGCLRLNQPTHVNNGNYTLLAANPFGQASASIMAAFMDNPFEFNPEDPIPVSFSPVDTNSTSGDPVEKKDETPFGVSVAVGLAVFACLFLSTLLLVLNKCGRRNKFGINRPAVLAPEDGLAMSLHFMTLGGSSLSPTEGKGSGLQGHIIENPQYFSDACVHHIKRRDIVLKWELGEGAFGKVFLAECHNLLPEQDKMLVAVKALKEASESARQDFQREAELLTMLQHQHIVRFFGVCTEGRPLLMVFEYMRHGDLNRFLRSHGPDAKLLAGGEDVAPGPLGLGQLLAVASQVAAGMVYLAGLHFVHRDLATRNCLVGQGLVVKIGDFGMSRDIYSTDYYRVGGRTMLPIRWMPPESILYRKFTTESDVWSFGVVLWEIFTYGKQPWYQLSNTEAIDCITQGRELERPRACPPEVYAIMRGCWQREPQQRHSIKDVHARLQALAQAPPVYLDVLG
Tyrosine-protein kinase JAK2 (Homo sapiens), sequence (O60674 whole entry): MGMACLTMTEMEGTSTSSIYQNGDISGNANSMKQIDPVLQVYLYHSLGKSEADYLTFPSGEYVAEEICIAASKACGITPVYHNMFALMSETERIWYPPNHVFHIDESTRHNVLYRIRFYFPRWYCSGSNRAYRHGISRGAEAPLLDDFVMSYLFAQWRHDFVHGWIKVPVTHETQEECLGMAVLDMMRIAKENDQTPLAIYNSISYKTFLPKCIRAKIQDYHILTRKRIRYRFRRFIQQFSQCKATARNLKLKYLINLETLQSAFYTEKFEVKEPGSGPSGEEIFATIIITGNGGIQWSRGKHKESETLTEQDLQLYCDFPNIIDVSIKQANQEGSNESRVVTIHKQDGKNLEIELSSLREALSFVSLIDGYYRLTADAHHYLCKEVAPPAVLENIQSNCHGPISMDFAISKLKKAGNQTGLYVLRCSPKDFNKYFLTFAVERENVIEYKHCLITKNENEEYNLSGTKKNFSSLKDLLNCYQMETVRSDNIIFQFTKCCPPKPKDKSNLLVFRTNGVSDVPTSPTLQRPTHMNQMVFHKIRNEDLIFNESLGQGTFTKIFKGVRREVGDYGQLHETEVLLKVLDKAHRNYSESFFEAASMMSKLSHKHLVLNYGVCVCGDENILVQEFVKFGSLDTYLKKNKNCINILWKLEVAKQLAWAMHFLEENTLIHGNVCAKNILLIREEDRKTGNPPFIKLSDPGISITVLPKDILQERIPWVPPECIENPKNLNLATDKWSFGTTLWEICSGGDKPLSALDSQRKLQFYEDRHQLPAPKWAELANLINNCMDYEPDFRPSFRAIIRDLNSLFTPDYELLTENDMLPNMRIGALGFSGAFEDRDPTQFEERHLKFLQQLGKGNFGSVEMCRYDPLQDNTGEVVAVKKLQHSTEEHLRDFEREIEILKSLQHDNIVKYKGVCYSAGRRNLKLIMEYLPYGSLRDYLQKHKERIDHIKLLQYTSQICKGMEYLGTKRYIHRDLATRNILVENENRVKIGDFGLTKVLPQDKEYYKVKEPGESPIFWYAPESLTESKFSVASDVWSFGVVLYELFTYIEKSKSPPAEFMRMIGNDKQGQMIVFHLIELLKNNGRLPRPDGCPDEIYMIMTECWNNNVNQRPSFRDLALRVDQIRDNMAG
BDNF/NT-3 growth factors receptor, sequence (Q16620 32-822 limits assumed): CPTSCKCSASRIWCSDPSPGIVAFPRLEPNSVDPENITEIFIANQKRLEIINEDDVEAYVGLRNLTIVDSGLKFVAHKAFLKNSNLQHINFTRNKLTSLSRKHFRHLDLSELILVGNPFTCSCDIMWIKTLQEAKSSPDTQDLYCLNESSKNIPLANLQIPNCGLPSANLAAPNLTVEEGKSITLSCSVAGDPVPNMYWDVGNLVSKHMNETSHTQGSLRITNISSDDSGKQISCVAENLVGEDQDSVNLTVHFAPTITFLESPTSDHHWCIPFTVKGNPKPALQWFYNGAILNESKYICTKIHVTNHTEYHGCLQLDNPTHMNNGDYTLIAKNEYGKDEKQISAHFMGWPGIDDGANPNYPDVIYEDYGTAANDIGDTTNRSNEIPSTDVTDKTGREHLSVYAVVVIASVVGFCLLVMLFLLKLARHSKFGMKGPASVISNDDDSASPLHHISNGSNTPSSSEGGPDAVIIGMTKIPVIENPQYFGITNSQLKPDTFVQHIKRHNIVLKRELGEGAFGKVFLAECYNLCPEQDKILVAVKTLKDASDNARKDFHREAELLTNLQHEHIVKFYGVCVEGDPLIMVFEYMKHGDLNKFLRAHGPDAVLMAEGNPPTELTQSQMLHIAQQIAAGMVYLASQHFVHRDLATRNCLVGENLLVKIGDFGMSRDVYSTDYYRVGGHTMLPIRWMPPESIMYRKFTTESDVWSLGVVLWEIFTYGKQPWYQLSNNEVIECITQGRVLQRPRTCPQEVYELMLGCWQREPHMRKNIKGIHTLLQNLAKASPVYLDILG

With `CN1CCN(c2ccc(C(=O)Nc3n[nH]c4c3CN(Cc3cc(F)cc(F)c3)C4(C)C)cc2)CC1` the viability at 0.5 µM (KM12 [1]) was 25%, the Tmax [2] was 1.67 h and the Activity (KM12 [3]) was 7.65%. The inhibition [4] was 102%, the Activity (KM12 [5]) was 18.23% and the Activity (KM12 [6]) was 73.9%. The Activity (KM12 [7]) was 9.89%, the Activity (KM12 [8]) was 36.3% and the Activity (KM12 [9]) was 0.04%. The inhibition [10] was 3%, the inhibition [11] was 35% and the Activity (KM12 [12]) was 1.57%. The Stability [13] was 90.9%, the clearance [14] was 8.08 mL/min/kg and the inhibition [15] was 76%. For the same molecule, the remaining at 0.5 h [16] was 95.7%, the inhibition [17] was 100% and the Activity (KM12 [18]) was 11.5%. It also gave an inhibition at 0.25 h, 10 µM (CYP1A2) of 12.9%, an Activity (KM12 [19]) of 40.3% and an Activity (KM12 [20]) of 36.84%. The inhibition [21] was 7%, the Activity (KM12 [22]) was 0.07% and the remaining at 1 h [23] was 99.2%. The inhibition [24] was 31%.
